Assay [1] addresses Urease (Helicobacter pylori) (UniProt Q0PXQ5). Nature of the assay: Inhibition of Campylobacter pylori urease preincubated for 5 mins followed by urea addition measured after 10 mins by Berthelot assay relative to control. Details: concentration or dose not given beside the values. In a few lines: (§1)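 Modified Berthelot assay in pH 7.0 phosphate buffer. Sample and enzyme (0.135 units) are pre-incubated 5 min at 37 °C. Urea (20 mM stock) is added and incubated 10 min at 37 °C. […] IC50 is fitted from dilution series. Mean ± SEM, n = 3.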

The target of the next assay is Urease (Helicobacter pylori, UniProt Q0PXQ5). Nature of the assay: Inhibition of Campylobacter pylori urease preincubated for 5 mins followed by urea addition measured after 10 mins by Berthelot assay. In a few lines:
as §1

SMILES strings stand for the structures. pIC50: −log10 of the molar value.

Urease, sequence (Q0PXQ5 whole entry): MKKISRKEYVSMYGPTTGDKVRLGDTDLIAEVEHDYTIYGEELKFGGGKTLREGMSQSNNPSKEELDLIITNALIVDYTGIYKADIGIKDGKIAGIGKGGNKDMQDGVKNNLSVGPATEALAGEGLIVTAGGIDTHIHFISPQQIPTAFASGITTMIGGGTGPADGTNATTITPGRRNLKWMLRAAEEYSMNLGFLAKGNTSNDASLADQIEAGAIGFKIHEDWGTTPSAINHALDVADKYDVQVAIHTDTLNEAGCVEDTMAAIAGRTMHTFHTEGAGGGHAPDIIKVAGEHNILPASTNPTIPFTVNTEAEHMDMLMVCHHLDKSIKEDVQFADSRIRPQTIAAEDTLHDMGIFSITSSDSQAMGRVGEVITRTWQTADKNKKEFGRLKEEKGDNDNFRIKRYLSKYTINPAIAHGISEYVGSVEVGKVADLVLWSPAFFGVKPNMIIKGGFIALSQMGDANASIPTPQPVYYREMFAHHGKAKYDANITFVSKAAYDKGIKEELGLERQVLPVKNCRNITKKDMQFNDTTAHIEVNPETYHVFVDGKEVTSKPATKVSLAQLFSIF
Urease (Helicobacter pylori), sequence (Q0PXQ5 as listed by the source): as the sequence (Q0PXQ5 whole entry) above

Broadly, the inhibition is the share of the control response that was lost under treatment. For orientation: pIC50 means the negative decadic logarithm of the IC50, by convention in mol/L. On to `Cc1ccccc1NC(=O)CCSc1nnc(Cc2csc(NC(=O)c3ccccc3)n2)o1`, for which the inhibition in assay [1] came to 98.2%. For the same compound, on Urease, the pIC50 was 5.13.
The like results for `Cc1ccc(C)c(NC(=O)CCSc2nnc(Cc3csc(NC(=O)c4ccccc4)n3)o2)c1` were, in that order, 77.9% and 4.82.
As for `O=C(CCSc1nnc(Cc2csc(NC(=O)c3ccccc3)n2)o1)Nc1ccccc1`, the inhibition in assay [1] was found to be 98.5%. The same compound had a pIC50 on Urease of 5.53.
The like results for `CCc1ccccc1NC(=O)CCSc1nnc(Cc2csc(NC(=O)c3ccccc3)n2)o1` were, in that order, 98.7% and 5.59.
Taken in the same sequence, the figures for `Cc1ccc(NC(=O)CCSc2nnc(Cc3csc(NC(=O)c4ccccc4)n3)o2)cc1C` were 76.5% and 4.47.
In the case of `CCc1ccc(NC(=O)CCSc2nnc(Cc3csc(NC(=O)c4ccccc4)n3)o2)cc1`, in assay [1], the inhibition was determined as 74.2%. Also, the pIC50 on Urease is 4.36.
Taken in the same sequence, the figures for `Cc1cc(C)cc(NC(=O)CCSc2nnc(Cc3csc(NC(=O)c4ccccc4)n3)o2)c1` were 64.8% and 4.28.
`CCOc1ccc(NC(=O)CCSc2nnc(Cc3csc(NC(=O)c4ccccc4)n3)o2)cc1`: the inhibition in assay [1] was 88.8%. This compound had a pIC50 on Urease of 4.63.
The like results for `Cc1cccc(NC(=O)CCSc2nnc(Cc3csc(NC(=O)c4ccccc4)n3)o2)c1C` were, in that order, 69.8% and 4.32.
The like results for `Cc1cccc(NC(=O)CCSc2nnc(Cc3csc(NC(=O)c4ccccc4)n3)o2)c1` were, in that order, 84.8% and 4.91.
Taken in the same sequence, the figures for `Cc1cccc(C)c1NC(=O)CCSc1nnc(Cc2csc(NC(=O)c3ccccc3)n2)o1` were 98.5% and 5.55.
`NC(N)=S` [THIOUREA] had a pIC50 against Urease of 4.68.
The compound `Cc1ccc(NC(=O)CCSc2nnc(Cc3csc(NC(=O)c4ccccc4)n3)o2)cc1` yielded an inhibition in assay [1] of 76.4%. Also, the pIC50 against Urease is 4.53.

The values above are taken from ChEMBL document CHEMBL4118270, “Synthesis, in vitro and in silico studies of novel potent urease inhibitors: N-[4-({5-[(3-Un/substituted-anilino-3-oxopropyl)sulfanyl]-1,3,4-oxadiazol-2-yl}methyl)-1,3-thiazol-2-yl]benzamides” (Bioorg Med Chem, 2018).
